DAGLB inh = diacylglycerol lipase beta (human) inhibition; HEK293T DAGLB membrane lysate, EnzChek fluorogenic substrate; Q8NCG7; hit rate 0.059% among 340,000; inhibition, % at 5.17 µM; in the data active = inhibition above about 34%
FGF22 binding = FGF22 (human) thermal shift binding | activity (Tm shift, normalised), % at 9.99 µM | Q9HCT0 | recombinant FGF22 thermal shift, SYPRO orange fluorescence; percent of sucrose octasulfate shift, DMSO zero | hit rate 1.5% among 340,000;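 active = mean Tm shift, scaled 0 neutral to 100 positive control, at about 1.3% or above, every replicate too, limit read from the data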
MT1-MMP act inh = inhibitors of human MT1-MMP activation | P50281 | HT1080 RFP-PRO-GFP cells, GFP/RFP ratio fluorescence, overnight; percent of plate control window, DMSO zero | GFP/RFP ratio change, % at 20 µM | hit rate 0.061% among 360,000;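 active = GFP/RFP ratio change of at least 30% with cell ATP level not reduced by more than half and red fluorescence within 50% of control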
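Assay system: HT1080 RFP-PRO-GFP cells. Benchmarks: DMSO vehicle wells and RFP-L50D-GFP reporter cell wells. Times: overnight cell settling, then overnight compound exposure, 37 °C, 5% CO2. Compound: 20 µM single dose, 1% DMSO. Read-out basis: GFP/RFP fluorescence ratio.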
VLA-4 inh = inhibition in a human VLA-4 binding assay. P13612. VLA-4 expressing cells, ligand binding flow cytometry. inhibition, % (about 7 µM as worked out from the volumes in the protocol). hit rate 0.2% among 330,000; in the data active = inhibition above about 50%
Exocytosis inh = lytic granule exocytosis inhibition. TALL-104 LAMP-1 surface exposure, flow cytometry; cells stimulated with thapsigargin and PMA. inhibition, % at 10 µM. hit rate 0.66% among 360,000;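 active = inhibition above about 55%, limit read from the data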
ABCB6 inh MLPCN = human ABCB6 transporter inhibition. Q9NP58. K562-ABCB6 porphyrin accumulation, flow cytometry, 1 h; active compounds read low. fluorescence ratio to DMSO, % at 10 µM. hit rate 0.19% among 360,000. AID 602162;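 active = fluorescence ratio to DMSO below 75%, the collection mean minus 3 SD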;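 also: signal is porphyrin accumulated inside mitochondria; lower ratio means ABCB6 inhibition with less porphyrin fluorescence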
Target sequence (Q9NP58 whole entry, looked up): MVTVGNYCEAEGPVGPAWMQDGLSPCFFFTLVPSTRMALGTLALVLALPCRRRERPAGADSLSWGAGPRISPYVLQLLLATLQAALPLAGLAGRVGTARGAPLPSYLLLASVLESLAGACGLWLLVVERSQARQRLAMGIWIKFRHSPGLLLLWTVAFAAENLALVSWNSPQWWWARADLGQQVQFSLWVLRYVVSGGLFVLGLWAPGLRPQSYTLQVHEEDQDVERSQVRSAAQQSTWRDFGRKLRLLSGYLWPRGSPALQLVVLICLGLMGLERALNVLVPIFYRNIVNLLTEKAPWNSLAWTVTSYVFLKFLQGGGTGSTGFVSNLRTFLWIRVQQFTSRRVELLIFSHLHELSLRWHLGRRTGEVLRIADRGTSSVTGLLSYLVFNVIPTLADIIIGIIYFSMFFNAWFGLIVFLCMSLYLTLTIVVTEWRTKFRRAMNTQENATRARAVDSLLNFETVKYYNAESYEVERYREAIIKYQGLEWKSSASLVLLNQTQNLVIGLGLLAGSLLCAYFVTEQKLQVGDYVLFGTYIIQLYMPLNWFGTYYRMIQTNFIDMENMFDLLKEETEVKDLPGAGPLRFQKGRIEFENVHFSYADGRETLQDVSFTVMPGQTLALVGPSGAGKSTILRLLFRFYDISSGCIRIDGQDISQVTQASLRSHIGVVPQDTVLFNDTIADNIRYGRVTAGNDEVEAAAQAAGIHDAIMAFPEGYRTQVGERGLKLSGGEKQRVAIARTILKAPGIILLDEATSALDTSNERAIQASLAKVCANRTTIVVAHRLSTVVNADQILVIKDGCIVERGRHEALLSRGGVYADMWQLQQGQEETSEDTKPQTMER
Granule exo CP1 = lytic granule exocytosis inhibition. shares compounds with Exocytosis inh. TALL-104 cells, LAMP-1 externalization, flow cytometry; stimulated with PMA plus thapsigargin. hit rate 11% among 1,500. inhibition, % at 10 µM; in the data active = inhibition above about 60%
Numbers stand for hits; n = inactive; x = not tested or not shown. A selection: hits, their analogues and other compounds. The true share with any hit is near 2%.

SMILES	DAGLB inh	FGF22 binding	MT1-MMP act inh	VLA-4 inh	Exocytosis inh	ABCB6 inh MLPCN	Granule exo CP1
Cc1ccc(-c2ccc([C@H]3[C@@H](CO)N4CCCCN(Cc5ccccn5)C[C@H]34)cc2)cc1	x	n	x	x	x	x	x
COCc1cc(C)nc2sc(C(=O)Nc3ccc(C(=O)OC)cc3)c(N)c12	n	n	n	n	84.8	n	n
Cc1cccc(-c2noc(CNC(=O)c3ccc4c(c3)OCO4)n2)c1	n	n	n	n	55.7	n	n
CC1(C)CC2CC(C)(CN2C(=O)NC(=O)c2ccccc2)C1 (stereo not given)	n	n	n	n	66	n	n
COc1ccc(N(CC(=O)NCCSCc2ccc(Cl)cc2)S(C)(=O)=O)cc1Cl	n	n	n	n	66.8	n	n
Cc1ccc2nc(-c3ccc(NC(=O)Cc4cccs4)cc3)[nH]c2c1	n	1.8	n	n	68	n	n
COc1ccc(N2C(=O)CC(Sc3n[nH]c(-c4ccccc4)n3)C2=O)cc1 (stereo not given)	n	n	n	n	87.6	n	84.7
COc1ccccc1-c1cc(C(F)(F)F)nc(S(=O)(=O)CCCC(=O)NCc2ccc(F)cc2)n1	n	1.4	n	n	75	n	n
C[N+](C)(C)CCC(=O)N1C/C(=C/c2ccccc2)C(=O)/C(=C\c2ccccc2)C1	n	n	n	x	n	n	x
Cc1ccc(S(=O)(=O)Nc2ccc3c(c2)CC(=O)N([C@@H](C)CO)C[C@H](C)[C@@H](CN(C)C(=O)NC2CCCCC2)O3)cc1	x	n	x	x	x	x	x
CC(CCC(=O)Nc1nncs1)C(=O)O (stereo not given)	n	n	n	n	n	n	x
C[C@@H]1CCCCO[C@H](CN(C)C(=O)Nc2ccc(F)cc2)[C@@H](C)CN([C@@H](C)CO)C(=O)c2cc(NC(=O)NC3CCCCC3)ccc2O1	x	n	x	x	x	x	x
C=CCn1c(CSc2ccccc2[N+](=O)[O-])n[nH]c1=S	n	n	n	n	n	n	x
COc1ccc(OC)c(Nc2cc(C)nc3ccccc23)c1	n	x	n	n	n	n	x
COc1ccc(-c2cn[nH]c2-c2ccc(OCc3ccccc3)cc2O)cc1OC	n	n	n	n	64	n	n
COCc1cc(C)nc(SCc2ccc(Cl)cc2)c1C#N	n	n	n	n	69	n	n
CC1(C(=O)NS(=O)(=O)c2ccccc2Cl)CCN1C(=O)Cc1ccccc1 (stereo not given)	x	n	n	x	n	n	x
CCS(=O)(=O)c1ncc(Cl)c(C(=O)Nc2ccc(S(=O)(=O)N(C)c3ccccc3)cc2)n1	n	n	n	n	56.2	39.0	n
O=C(CN1CCOCC1)N[C@@H]1CC[C@@H](CCNS(=O)(=O)c2ccccc2F)O[C@H]1CO	x	n	x	x	x	x	x
Cc1ccc(S(=O)(=O)N2CCC(=O)N([C@H](COCc3ccc(Cl)cc3)Cc3ccccc3)CC2)cc1	x	n	n	x	n	n	x
CN(C)CCCN(C(=O)CCSc1ccccc1)c1nc2cc3c(cc2s1)OCO3	n	n	n	n	60	n	70
C[C@H]1CN([C@@H](C)CO)S(=O)(=O)c2ccc(C#CCC3CCCC3)cc2O[C@H]1CN(C)C(=O)c1cnccn1	x	n	x	x	x	x	x
CC(C)[C@H](NC(=O)c1ccccc1)C(=O)OCC(=O)N1CCc2ccccc2C1	n	x	n	n	68.3	n	n
COc1cccc(CNC(=O)C2CCN(S(=O)(=O)c3ccc(Br)s3)CC2)c1	n	n	n	n	63	n	n
C/C=C/c1ccc2c(c1)O[C@H](CN(C)C(=O)c1ccccn1)[C@H](C)CN([C@@H](C)CO)S2(=O)=O	x	n	x	x	x	x	x
SMILES	DAGLB inh	FGF22 binding	MT1-MMP act inh	VLA-4 inh	Exocytosis inh	ABCB6 inh MLPCN	Granule exo CP1
N#Cc1c(Nc2ccccc2Cl)s[nH]c1=O	n	n	n	n	78.5	n	94.6
O=C(Nc1ccccc1F)N[C@@H]1CC[C@H](CCNS(=O)(=O)c2ccc(Cl)cc2)O[C@H]1CO	x	n	x	x	x	x	x
C[C@@H]1CN([C@H](C)CO)C(=O)c2cc(NC(=O)c3ccncc3)ccc2O[C@H]1CN(C)S(=O)(=O)c1cn(C)cn1	x	n	x	x	x	x	x
OC(CCN1CCC2CCC(C2)C1)c1ccc(Br)cc1 (stereo not given)	n	n	n	x	59	n	n
Clc1ccc(SCc2cc(Cl)nc(-c3ccccc3)n2)cc1	n	x	n	n	n	n	x
Cc1noc(C)c1NC(=O)Nc1ccc2c(c1)C(=O)N([C@@H](C)CO)C[C@@H](C)[C@@H](CN(C)S(=O)(=O)c1ccc(Cl)cc1)O2	x	n	x	x	x	x	x
O=C(COC(=O)[C@H](Cc1c[nH]c2ccccc12)NC(=O)c1ccc(Cl)cc1)Nc1ccc2c(c1)OCO2	n	x	n	n	68.9	n	77.6

High-throughput results: PubChem, several laboratories
